From ChEMBL document CHEMBL1268908, “Design, synthesis, radiolabeling, and in vivo evaluation of carbon-11 labeled N-[2-[4-(3-cyanopyridin-2-yl)piperazin-1-yl]ethyl]-3-methoxybenzamide, a potential positron emission tomography tracer for the dopamine D(4) receptors” (J Med Chem, 2010)

Assays:
Assay type in all cases: ADME, organism-based, Macaca mulatta
[1] = Biodistribution in rhesus monkey cerebellum at 150.3 MBq, iv after 57.5 mins; settings: in vivo
Summary of the method: (§1)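 Male rhesus monkey under ketamine (10 mg/kg im) with head fixation. After a 20 min 68Ge-68Ga transmission scan, the [11C]-labelled tracer in saline (pH 7.4) was injected iv, at 2.9 TBq/μmol specific radioactivity at injection. A dynamic 3D PET scan followed over 90 min (6×0.5, 7×1, 20×2, 8×5 min frames). Regions were defined on T1-weighted 1.5 T MRI, and uptake is given as %ID/mL.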

Striatum [2] = assay: Biodistribution in rhesus monkey striatum at 150.3 MBq, iv after 0.25 mins; settings: in vivo, 15 s
Striatum [3] = assay: Biodistribution in rhesus monkey striatum at 150.3 MBq, iv after 21 mins; settings: in vivo, 0.35 h
[4] = Biodistribution in rhesus monkey cerebellum at 150.3 MBq, iv after 1.25 mins; settings: in vivo, 75 s; summary of the method: as §1
Hippocampus [5] = assay: Biodistribution in rhesus monkey hippocampus at 150.3 MBq, iv after 27 mins; settings: in vivo, 0.45 h
Summary of the method: (§2)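 Single male rhesus monkey anesthetized with ketamine 10 mg/kg im, head fixed. Attenuation correction by 20 min 68Ge-68Ga transmission scan. [11C]-tracer in saline (pH 7.4) given iv, specific radioactivity 2.9 TBq/μmol at injection. Dynamic 3D PET emission scan over 90 min in frames of 0.5 to 5 min. MRI T1 images used to define VOIs. Uptake expressed as […].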

[6] = Biodistribution in rhesus monkey cingulate cortex at 150.3 MBq, iv after 7.5 mins; settings: in vivo, 0.125 h; summary of the method: as §2
[7] = Biodistribution in rhesus monkey entorhinal cortex at 150.3 MBq, iv after 87.5 mins; settings: in vivo; summary of the method: as §2
Hippocampus [8] = assay: Biodistribution in rhesus monkey hippocampus at 150.3 MBq, iv after 45 mins; settings: in vivo, 0.75 h
Summary of the method: (§3)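 Male rhesus monkey under ketamine 10 mg/kg im, head fixed; 20 min 68Ge-68Ga transmission scan, then 90 min dynamic 3D PET (6×0.5, 7×1, 20×2, 8×5 min frames) after iv [11C]-labelled tracer in saline, specific radioactivity about 2.9 TBq/μmol at injection. Regions defined on T1-weighted MRI; uptake expressed as % injected dose per mL.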

[9] = Biodistribution in rhesus monkey cerebellum at 150.3 MBq, iv after 13 mins; settings: in vivo; summary of the method: as §1
Hippocampus [10] = assay: Biodistribution in rhesus monkey hippocampus at 150.3 MBq, iv after 31 mins; settings: in vivo; summary of the method: as §3
[11] = Biodistribution in rhesus monkey occipital lobe at 150.3 MBq, iv after 6.5 mins; settings: in vivo
Hippocampus [12] = assay: Biodistribution in rhesus monkey hippocampus […], iv after 17 mins; settings: in vivo, in the assay text read “150.3 MBq” for “170.3 MBq”; summary of the method: as §3
[13] = Biodistribution in rhesus monkey retina at 150.3 MBq, iv after 3.5 mins; settings: in vivo
Hippocampus [14] = assay: Biodistribution in rhesus monkey hippocampus at 150.3 MBq, iv after 49 mins; settings: in vivo; summary of the method: as §3
Hippocampus [15] = assay: Biodistribution in rhesus monkey hippocampus at 150.3 MBq, iv after 87.5 mins; settings: in vivo; summary of the method: as §3
Striatum [16] = assay: Biodistribution in rhesus monkey striatum at 150.3 MBq, iv after 47 mins; settings: in vivo
Striatum [17] = assay: Biodistribution in rhesus monkey striatum at 150.3 MBq, iv after 82.5 mins; settings: in vivo, 1.375 h
[18] = Biodistribution in rhesus monkey occipital lobe at 150.3 MBq, iv after 23 mins; settings: in vivo; summary of the method: as §3
[19] = Biodistribution in rhesus monkey occipital lobe at 150.3 MBq, iv after 3.5 mins; settings: in vivo; summary of the method: as §3
[20] = Biodistribution in rhesus monkey cingulate cortex at 150.3 MBq, iv after 39 mins; settings: in vivo, 0.65 h; summary of the method: as §1
Striatum [21] = assay: Biodistribution in rhesus monkey striatum at 150.3 MBq, iv after 2.25 mins; settings: in vivo, 135 s
Hippocampus [22] = assay: Biodistribution in rhesus monkey hippocampus at 150.3 MBq, iv after 43 mins; settings: in vivo; summary of the method: as §3
[23] = Biodistribution in rhesus monkey retina at 150.3 MBq, iv after 19 mins; settings: in vivo
[24] = Biodistribution in rhesus monkey cingulate cortex at 150.3 MBq, iv after 1.25 mins; settings: in vivo, 75 s; summary of the method: as §1
Hippocampus [25] = assay: Biodistribution in rhesus monkey hippocampus at 150.3 MBq, iv after 57.5 mins; settings: in vivo; summary of the method: as §3
Hippocampus [26] = assay: Biodistribution in rhesus monkey hippocampus at 150.3 MBq, iv after 23 mins; settings: in vivo; summary of the method: as §2
[27] = Biodistribution in rhesus monkey entorhinal cortex at 150.3 MBq, iv after 2.75 mins; settings: in vivo, 165 s; summary of the method: as §2
Hippocampus [28] = assay: Biodistribution in rhesus monkey hippocampus at 150.3 MBq, iv after 1.75 mins; settings: in vivo, 105 s; summary of the method: as §2
[29] = Biodistribution in rhesus monkey cingulate cortex at 150.3 MBq, iv after 13 mins; settings: in vivo; summary of the method: as §1
[30] = Biodistribution in rhesus monkey retina at 150.3 MBq, iv after 41 mins; settings: in vivo
Hippocampus [31] = assay: Biodistribution in rhesus monkey hippocampus at 150.3 MBq, iv after 21 mins; settings: in vivo, 0.35 h; summary of the method: as §2
[32] = Biodistribution in rhesus monkey cerebellum at 150.3 MBq, iv after 3.5 mins; settings: in vivo; summary of the method: as §1
Striatum [33] = assay: Biodistribution in rhesus monkey striatum at 150.3 MBq, iv after 15 mins; settings: in vivo, 0.25 h
[34] = Biodistribution in rhesus monkey entorhinal cortex at 150.3 MBq, iv after 23 mins; settings: in vivo; summary of the method: as §2
[35] = Biodistribution in rhesus monkey cingulate cortex at 150.3 MBq, iv after 72.5 mins; settings: in vivo; summary of the method: as §2
[36] = Biodistribution in rhesus monkey occipital lobe at 150.3 MBq, iv after 87.5 mins; settings: in vivo
Striatum [37] = assay: Biodistribution in rhesus monkey striatum at 150.3 MBq, iv after 67.5 mins; settings: in vivo, 1.125 h
[38] = Biodistribution in rhesus monkey cingulate cortex at 150.3 MBq, iv after 82.5 mins; settings: in vivo, 1.375 h; summary of the method: as §2
[39] = Biodistribution in rhesus monkey cerebellum at 150.3 MBq, iv after 41 mins; settings: in vivo; summary of the method: as §1
[40] = Biodistribution in rhesus monkey cerebellum at 150.3 MBq, iv after 2.75 mins; settings: in vivo, 165 s; summary of the method: as §1
[41] = Biodistribution in rhesus monkey occipital lobe at 150.3 MBq, iv after 37 mins; settings: in vivo; summary of the method: as §3
[42] = Biodistribution in rhesus monkey cerebellum at 150.3 MBq, iv after 37 mins; settings: in vivo; summary of the method: as §1
[43] = Biodistribution in rhesus monkey cerebellum at 150.3 MBq, iv after 5.5 mins; settings: in vivo; summary of the method: as §1
[44] = Biodistribution in rhesus monkey occipital lobe at 150.3 MBq, iv after 52.5 mins; settings: in vivo, 0.875 h
[45] = Biodistribution in rhesus monkey entorhinal cortex at 150.3 MBq, iv after 15 mins; settings: in vivo, 0.25 h; summary of the method: as §2
[46] = Biodistribution in rhesus monkey occipital lobe at 150.3 MBq, iv after 82.5 mins; settings: in vivo, 1.375 h
[47] = Biodistribution in rhesus monkey entorhinal cortex at 150.3 MBq, iv after 35 mins; settings: in vivo; summary of the method: as §2

**Q.** Which Drug uptake [1] does the source give for `[11CH3]Oc1cccc(C(=O)NCCN2CCN(c3ncccc3C#N)CC2)c1` here?
**A.** Its Drug uptake is 9.179 kBq/ml.

**Q.** And the Drug uptake (Striatum [2])?
**A.** The Drug uptake was 42.71 kBq/ml.

**Q.** What about the Drug uptake (Striatum [3]) of the same molecule?
**A.** The Drug uptake was 18.62 kBq/ml.

**Q.** What about the Drug uptake [4] of the same molecule?
**A.** The Drug uptake was 51.01 kBq/ml.

**Q.** And the Drug uptake (Hippocampus [5])?
**A.** Its Drug uptake is 15.74 kBq/ml.

**Q.** And the Drug uptake [6]?
**A.** The Drug uptake was 32.75 kBq/ml.

**Q.** What about the Drug uptake [7] of the same molecule?
**A.** The Drug uptake was 10.53 kBq/ml.

**Q.** And the Drug uptake (Hippocampus [8])?
**A.** The Drug uptake was 10.64 kBq/ml.

**Q.** What about the Drug uptake [9] of the same molecule?
**A.** Its Drug uptake is 21.2714 kBq/ml.

**Q.** What about the Drug uptake (Hippocampus [10]) of the same molecule?
**A.** Its Drug uptake is 14.91 kBq/ml.

**Q.** What about the Drug uptake [11] of the same molecule?
**A.** The Drug uptake was 30.03 kBq/ml.

**Q.** And the Drug uptake (Hippocampus [12])?
**A.** Its Drug uptake is 19.15 kBq/ml.

**Q.** And the Drug uptake [13]?
**A.** Its Drug uptake is 39.59 kBq/ml.

**Q.** And the Drug uptake (Hippocampus [14])?
**A.** Its Drug uptake is 9.828 kBq/ml.

**Q.** What about the Drug uptake (Hippocampus [15]) of the same molecule?
**A.** Its Drug uptake is 8.159 kBq/ml.

**Q.** And the Drug uptake (Striatum [16])?
**A.** Its Drug uptake is 10.6 kBq/ml.

**Q.** And the Drug uptake (Striatum [17])?
**A.** Its Drug uptake is 8.324 kBq/ml.

**Q.** What about the Drug uptake [18] of the same molecule?
**A.** Its Drug uptake is 15.16 kBq/ml.

**Q.** What about the Drug uptake [19] of the same molecule?
**A.** Its Drug uptake is 37.15 kBq/ml.

**Q.** And the Drug uptake [20]?
**A.** The Drug uptake was 11.74 kBq/ml.

**Q.** What about the Drug uptake (Striatum [21]) of the same molecule?
**A.** Its Drug uptake is 51.53 kBq/ml.

**Q.** And the Drug uptake (Hippocampus [22])?
**A.** The Drug uptake was 10.83 kBq/ml.

**Q.** What about the Drug uptake [23] of the same molecule?
**A.** The Drug uptake was 53.57 kBq/ml.

**Q.** What about the Drug uptake [24] of the same molecule?
**A.** The Drug uptake was 60.79 kBq/ml.

**Q.** What about the Drug uptake (Hippocampus [25]) of the same molecule?
**A.** Its Drug uptake is 7.745 kBq/ml.

**Q.** And the Drug uptake (Hippocampus [26])?
**A.** The Drug uptake was 17.98 kBq/ml.

**Q.** And the Drug uptake [27]?
**A.** Its Drug uptake is 41.01 kBq/ml.

**Q.** And the Drug uptake (Hippocampus [28])?
**A.** The Drug uptake was 50.86 kBq/ml.

**Q.** And the Drug uptake [29]?
**A.** The Drug uptake was 22.54 kBq/ml.

**Q.** What about the Drug uptake [30] of the same molecule?
**A.** The Drug uptake was 57.19 kBq/ml.

**Q.** What about the Drug uptake (Hippocampus [31]) of the same molecule?
**A.** Its Drug uptake is 17.71 kBq/ml.

**Q.** And the Drug uptake [32]?
**A.** The Drug uptake was 38.562 kBq/ml.

**Q.** And the Drug uptake (Striatum [33])?
**A.** The Drug uptake was 21.63 kBq/ml.

**Q.** What about the Drug uptake [34] of the same molecule?
**A.** The Drug uptake was 16.74 kBq/ml.

**Q.** And the Drug uptake [35]?
**A.** Its Drug uptake is 9.513 kBq/ml.

**Q.** What about the Drug uptake [36] of the same molecule?
**A.** Its Drug uptake is 7.721 kBq/ml.

**Q.** And the Drug uptake (Striatum [37])?
**A.** The Drug uptake was 9.576 kBq/ml.

**Q.** What about the Drug uptake [38] of the same molecule?
**A.** The Drug uptake was 9.311 kBq/ml.

**Q.** And the Drug uptake [39]?
**A.** Its Drug uptake is 10.86 kBq/ml.

**Q.** What about the Drug uptake [40] of the same molecule?
**A.** Its Drug uptake is 41.81 kBq/ml.

**Q.** What about the Drug uptake [41] of the same molecule?
**A.** Its Drug uptake is 11.24 kBq/ml.

**Q.** And the Drug uptake [42]?
**A.** The Drug uptake was 11.56 kBq/ml.

**Q.** And the Drug uptake [43]?
**A.** Its Drug uptake is 33.43 kBq/ml.

**Q.** What about the Drug uptake [44] of the same molecule?
**A.** The Drug uptake was 9.487 kBq/ml.

**Q.** What about the Drug uptake [45] of the same molecule?
**A.** The Drug uptake was 22.26 kBq/ml.

**Q.** And the Drug uptake [46]?
**A.** The Drug uptake was 8.356 kBq/ml.

**Q.** What about the Drug uptake [47] of the same molecule?
**A.** The Drug uptake was 11.33 kBq/ml.
